# Legend:
# Beta-secretase 1 [1] = target: T1, Beta-secretase 1 (Homo sapiens, UniProt P56817); experiment: Inhibition of BACE1 by ECL assay
# Beta-secretase 1 [2] = target: T1, Beta-secretase 1; experiment: Inhibition of BACE1 assessed as effect on soluble APPbeta N-terminal fragment secretion in HEK293T cells; assay type: cell-based, HEK-293T
# LLC-PK1 = experiment: Ratio of permeability from basolateral to apical over apical to basolateral side in LLC-PK1 cells transfected with MDR1 by PGP assay; assay type: ADME, cell-based; settings: human
# [3] = Drug level in APP-YAC mouse brain at 20 mg/kg, iv after 30 mins; assay type: ADME, organism-based; set-up: dose 20 mg/kg, route intravenous; settings: read-out: Drug uptake
# Method in brief: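 Brain penetration: brain concentration in mice measured 30 min after a 20 mg/kg i.v. dose, n of 3, reported in nM.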
# [4] = Ratio of drug level in APP-YAC mouse brain to IC50 for BACE1 in HEK293T cells; assay type: ADME, cell-based; settings: hek-293t
# Mus musculus = experiment: Reduction of beta amyloid protein 40 level in transgenic APP-YAC mouse at 50 mg/kg, iv after 3 hrs relative to control; assay type: functional; set-up: scale not given: the % may be the effect or the level left
# Method in brief: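 APP-YAC mice (human WT APP on a yeast artificial chromosome) given i.v. bolus; brain Aβ40 measured at 0.5–4.5 h (time course, 50 mg/kg) and at 3.0 h across 6.25–50 mg/kg; reduction relative to vehicle-treated animals, Tukey-Kramer HSD statistics; γ-secretase inhibitor as positive control.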
# [5] = Drug level in APP-YAC mouse brain at 50 mg/kg, iv after 0.5 hrs; assay type: ADME, organism-based; set-up: dose 50 mg/kg, route intravenous; settings: read-out: Drug uptake
# Method in brief: (§1)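 Time course: transgenic mice expressing human WT APP from a yeast artificial chromosome given a 50 mg/kg i.v. bolus; brain drug concentration measured at 0.5, 1.5, 3 and 4.5 h post-dose.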
# [6] = Drug level in APP-YAC mouse brain at 50 mg/kg, iv after 4.5 hrs; assay type: ADME, organism-based; set-up: dose 50 mg/kg, route intravenous; settings: read-out: Drug uptake; method in brief: as §1
# Brain [7] = experiment: Drug level in APP-YAC mouse brain at 50 mg/kg, iv; assay type: ADME, organism-based; set-up: dose 50 mg/kg, route intravenous; settings: in vivo, read-out: Drug uptake
# Method in brief: (§2)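 Dose response: APP-YAC transgenic mice given i.v. bolus doses of 6.25, 12.5, 25 or 50 mg/kg; brain drug concentration determined 3.0 h post-dose.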
# Brain [8] = experiment: Drug level in APP-YAC mouse brain at 25 mg/kg, iv; assay type: ADME, organism-based; set-up: dose 25 mg/kg, route intravenous; settings: in vivo, read-out: Drug uptake; method in brief: as §2
# Rattus norvegicus = experiment: Plasma clearance in rat at 2 mg/kg, iv; assay type: ADME, organism-based; set-up: dose 2 mg/kg, route intravenous; settings: in vivo
# [9] = Volume of distribution in rat at 2 mg/kg, iv; assay type: ADME, organism-based; set-up: dose 2 mg/kg, route intravenous; settings: in vivo, read-out: Vdss
# [10] = Cmax in rat at 10 mg/kg, po; assay type: ADME, organism-based; set-up: dose 10 mg/kg, route oral; settings: in vivo
# [11] = Oral bioavailability in rat; assay type: ADME, organism-based; settings: in vivo
# [12] = Half life in rat at 2 mg/kg, iv; settings: in vivo
# T1 sequence (P56817 whole entry, the tested form may be a part): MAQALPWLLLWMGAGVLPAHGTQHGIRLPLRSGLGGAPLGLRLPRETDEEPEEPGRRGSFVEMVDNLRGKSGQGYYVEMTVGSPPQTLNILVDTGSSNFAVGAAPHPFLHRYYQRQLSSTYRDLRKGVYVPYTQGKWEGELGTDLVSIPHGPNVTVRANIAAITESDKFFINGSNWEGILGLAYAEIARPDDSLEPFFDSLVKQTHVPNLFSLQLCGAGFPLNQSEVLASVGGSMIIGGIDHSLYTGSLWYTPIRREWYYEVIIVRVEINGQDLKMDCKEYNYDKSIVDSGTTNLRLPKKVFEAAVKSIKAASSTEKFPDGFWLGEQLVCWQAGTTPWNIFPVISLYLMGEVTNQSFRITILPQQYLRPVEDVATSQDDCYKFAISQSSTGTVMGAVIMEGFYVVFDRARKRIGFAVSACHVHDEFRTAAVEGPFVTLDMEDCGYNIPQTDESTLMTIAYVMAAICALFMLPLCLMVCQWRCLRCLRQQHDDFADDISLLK
IC50 (Beta-secretase 1 [1]) [nM],IC50 (Beta-secretase 1 [2]) [nM],Ratio (LLC-PK1),concentration at 0.5 h [3] [nM],Ratio [4],Compound,other results
350,> 20000,3.6,1400,< 0.07,CCCN(CC1CC1)c1cc(C(=O)N[C@H](CO)Cc2ccccc2)cc(N(C)S(=O)(=O)C(C)C)n1,–
18,910,4.8,–,3.4,CC(C)S(=O)(=O)N(C)c1cc(C(=O)N[C@@H](Cc2ccccc2)[C@@H](N)CF)cc(N(C)C[C@H]2C[C@@H]2C)n1,clearance (Rattus norvegicus): 59.1 mL/min/kg; Vd [9]: 4.2 L/kg; Cmax [10]: 200 nM; bioavailability [11]: 8%
14,> 20000,–,–,–,CC(C)S(=O)(=O)N(C)c1cc(C(=O)N[C@H](CO)Cc2cc(F)cc(F)c2)cc(NC[C@H]2C[C@@H]2C)n1,–
–,–,–,3080,–,CC1CC1CN(C)c1cc(C(=O)N[C@@H](Cc2cc(F)cc(F)c2)[C@@H](N)CF)cc(N(C)S(=O)(=O)C(C)C)n1 (mixture of isomers),–

# Continued, compound first:
Compound,IC50 (Beta-secretase 1 [1]) [nM],IC50 (Beta-secretase 1 [2]) [nM],Ratio (LLC-PK1),concentration at 0.5 h [3] [nM],Ratio [4],other results
CN(c1cc(C(=O)N[C@H](CO)Cc2cc(F)cc(F)c2)cc(NCC2CC2)n1)S(C)(=O)=O,1100,–,–,–,–,–
CC(C)S(=O)(=O)N(C)c1cc(C(=O)N[C@@H](Cc2ccccc2)[C@@H](N)CF)cc(NC[C@H]2C[C@@H]2C)n1,2,49,> 50,–,11.4,Activity (Mus musculus): 34%; concentration at 0.5 h [5]: 5800 nM; concentration at 4.5 h [6]: 700 nM; concentration (Brain [7]): 1900 nM; concentration (Brain [8]): 700 nM; clearance (Rattus norvegicus): 45.8 mL/min/kg; Vd [9]: 3.9 L/kg; Cmax [10]: 300 nM; bioavailability [11]: 13%; half-life [12]: 1.6 h
CC1CC1CNc1cc(C(=O)N[C@@H](Cc2ccccc2)[C@@H](N)CF)cc(N(C)S(=O)(=O)C(C)C)n1 (mixture of isomers),–,–,–,560,–,–

# Reference: ChEMBL document CHEMBL1145451, “Discovery of isonicotinamide derived beta-secretase inhibitors: in vivo reduction of beta-amyloid” (J Med Chem, 2007)
